Activity calls are given as the source filed them. The calls are words filed in the database; no cut-off is given here.
What was measured:
HCT-116 [1] = assay: Induction of cell cycle arrest in human HCT-116 cells assessed as G2/M phase at 5 uM incubated for 6 hrs by flow cytometry analysis (Rvb=25.8%); type: functional
[2] = biological target: T1, Cyclin-dependent kinase 5/CDK5 activator 1 (Homo sapiens) (UniProt Q00535+Q15078); assay: Inhibition of CDK5/p25 (unknown origin) at 100 nM in the presence of ATP by Kinome scan method relative to control; type: protein-complex assay
[3] = biological target: Protein kinase C alpha type (Homo sapiens) (UniProt P17252); assay: Inhibition of PRKCA (unknown origin) at 100 nM in the presence of ATP by Kinome scan method relative to control
[4] = biological target: Ephrin type-A receptor 5 (Homo sapiens) (UniProt P54756); assay: Inhibition of EPHA5 (unknown origin) at 100 nM in the presence of ATP by Kinome scan method relative to control
[5] = biological target: Interleukin-1 receptor-associated kinase 4 (Homo sapiens) (UniProt Q9NWZ3); assay: Inhibition of IRAK4 (unknown origin) at 1000 nM in the presence of ATP by Kinome scan method relative to control
HCT-116 [6] = assay: Induction of apoptosis in human HCT-116 cells assessed as necrosis cells at 10 uM incubated for > 6 hrs by annexin V/PI staining based analysis (Rvb=0.55%); type: functional
[7] = biological target: Aurora kinase A (Homo sapiens) (UniProt O14965); assay: Inhibition of AURKA (unknown origin) at 1000 nM in the presence of ATP by Kinome scan method relative to control
HCT-116 [8] = assay: Induction of cell cycle arrest in human HCT-116 cells assessed as G0/G1 phase at 0.1 uM incubated for 24 hrs by flow cytometry analysis (Rvb=35.7%); type: functional
[9] = Stability of compound in tissue culture medium assessed as remaining parent compound at 5.30 uM incubated for 48 hrs; type: physicochemical; conditions: read-out: Stability
[10] = biological target: Mitogen-activated protein kinase 11 (Homo sapiens) (UniProt Q15759); assay: Inhibition of MAPK11 (unknown origin) at 100 nM in the presence of ATP by Kinome scan method relative to control
[11] = biological target: Dual specificity protein kinase CLK1 (Homo sapiens) (UniProt P49759); assay: Inhibition of CLK (unknown origin) in human 184-hTERT cells assessed as induction in alternative splicing effect in RBM25-PSEN1 level incubated for 6 hrs by RT-PCR analysis; type: cell-based; conditions: dose 0.2-5 µM
Method in brief: (§1)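 Cells exposed to graded T3 concentrations for 6 h (chosen to avoid cytotoxicity), with a DMSO vehicle control. Total RNA was reverse-transcribed with oligo-dT primers. Targeted splice or conjoined-gene products were quantified by real-time qPCR or by targeted next-generation sequencing. Conjoined-gene isoform expression was normalized to a sequenced housekeeping gene.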

HCT-116 [12] = assay: Induction of cell cycle arrest in human HCT-116 cells assessed as sub G0/G1 phase at 5 uM incubated for 24 hrs by flow cytometry analysis (Rvb=2.5%); type: functional
HCT-116 [13] = assay: Induction of cell cycle arrest in human HCT-116 cells assessed as S phase at 1 uM incubated for 6 hrs by flow cytometry analysis (Rvb=39.3%); type: functional
[14] = biological target: Serine/threonine-protein kinase Chk2 (Homo sapiens) (UniProt O96017); assay: Inhibition of CHEK2 (unknown origin) at 1000 nM in the presence of ATP by Kinome scan method relative to control
[15] = biological target: Aurora kinase A (Homo sapiens) (UniProt O14965); assay: Inhibition of AURKA (unknown origin) at 100 nM in the presence of ATP by Kinome scan method relative to control
[16] = biological target: T1, Cyclin-dependent kinase 5/CDK5 activator 1 (Homo sapiens); assay: Inhibition of CDK5/p25 (unknown origin) at 1000 nM in the presence of ATP by Kinome scan method relative to control; type: protein-complex assay
[17] = biological target: Proto-oncogene tyrosine-protein kinase ROS (Homo sapiens) (UniProt P08922); assay: Inhibition of ROS1 (unknown origin) at 100 nM in the presence of ATP by Kinome scan method relative to control
HCT-116 [18] = assay: Induction of cell cycle arrest in human HCT-116 cells assessed as sub G0/G1 phase at 10 uM incubated for 24 hrs by flow cytometry analysis (Rvb=2.5%); type: functional
HCT-116 [19] = assay: Induction of cell cycle arrest in human HCT-116 cells assessed as S phase at 1 uM incubated for 24 hrs by flow cytometry analysis (Rvb=46.4%); type: functional
[20] = biological target: Ephrin type-A receptor 2 (Homo sapiens) (UniProt P29317); assay: Inhibition of EPHA2 (unknown origin) at 1000 nM in the presence of ATP by Kinome scan method relative to control
[21] = biological target: Serine/threonine-protein kinase pim-1 (Homo sapiens) (UniProt P11309); assay: Inhibition of PIM1 (unknown origin) at 100 nM in the presence of ATP by Kinome scan method relative to control
[22] = biological target: Cyclin-dependent kinase 1/cyclin B1 (Homo sapiens) (UniProt P06493+P14635); assay: Inhibition of CDK1/cyclin B (unknown origin) at 100 nM in the presence of ATP by Kinome scan method relative to control; type: protein-complex assay
Homo sapiens = species: Homo sapiens; assay: Inhibition of CDK2/cyclin A (unknown origin) at 1000 nM in the presence of ATP by Kinome scan method relative to control
HCT-116 [23] = assay: Induction of cell cycle arrest in human HCT-116 cells assessed as G0/G1 phase at 10 uM incubated for 6 hrs by flow cytometry analysis (Rvb=35.0%); type: functional
[24] = biological target: Homeodomain-interacting protein kinase 2 (Homo sapiens) (UniProt Q9H2X6); assay: Inhibition of HIPK2 (unknown origin) at 1000 nM in the presence of ATP by Kinome scan method relative to control
[25] = biological target: Proto-oncogene tyrosine-protein kinase receptor Ret (Homo sapiens) (UniProt P07949); assay: Inhibition of RET (unknown origin) at 100 nM in the presence of ATP by Kinome scan method relative to control
[26] = biological target: Dual specificity protein kinase CLK1 (Homo sapiens) (UniProt P49759); assay: Inhibition of CLK (unknown origin) in human HCT-116 cells assessed as induction in alternative splicing effect in S6K skipped exon /canonical form incubated for 6 hrs by RT-PCR analysis; type: cell-based; conditions: dose 0.2-5 µM; method in brief: as §1
[27] = biological target: Proto-oncogene tyrosine-protein kinase Src (Homo sapiens) (UniProt P12931); assay: Inhibition of SRC (unknown origin) at 1000 nM in the presence of ATP by Kinome scan method relative to control
[28] = Stability of compound in tissue culture medium assessed as remaining parent compound at 5.38 uM incubated for 24 hrs; type: physicochemical; conditions: read-out: Stability
HCT-116 [29] = assay: Induction of apoptosis in human HCT-116 cells assessed as early apoptosis at 0.1 uM incubated for > 6 hrs by annexin V/PI staining based analysis (Rvb=3.29%); type: functional
[30] = biological target: Ephrin type-B receptor 1 (Homo sapiens) (UniProt P54762); assay: Inhibition of EPHB1 (unknown origin) at 100 nM in the presence of ATP by Kinome scan method relative to control
[31] = biological target: Dual specificity protein kinase CLK1 (Homo sapiens) (UniProt P49759); assay: Inhibition of CLK (unknown origin) in human HCT-116 cells assessed as decrease in SRSF6 phosphorylation level at 0.5 to 1.0 uM incubated for 6 hrs by immunoblot analysis; type: cell-based; conditions: dose 0.5-1 µM

Sequence of Dual specificity protein kinase CLK1 (Homo sapiens) (P49759 whole entry, looked up, canonical isoform): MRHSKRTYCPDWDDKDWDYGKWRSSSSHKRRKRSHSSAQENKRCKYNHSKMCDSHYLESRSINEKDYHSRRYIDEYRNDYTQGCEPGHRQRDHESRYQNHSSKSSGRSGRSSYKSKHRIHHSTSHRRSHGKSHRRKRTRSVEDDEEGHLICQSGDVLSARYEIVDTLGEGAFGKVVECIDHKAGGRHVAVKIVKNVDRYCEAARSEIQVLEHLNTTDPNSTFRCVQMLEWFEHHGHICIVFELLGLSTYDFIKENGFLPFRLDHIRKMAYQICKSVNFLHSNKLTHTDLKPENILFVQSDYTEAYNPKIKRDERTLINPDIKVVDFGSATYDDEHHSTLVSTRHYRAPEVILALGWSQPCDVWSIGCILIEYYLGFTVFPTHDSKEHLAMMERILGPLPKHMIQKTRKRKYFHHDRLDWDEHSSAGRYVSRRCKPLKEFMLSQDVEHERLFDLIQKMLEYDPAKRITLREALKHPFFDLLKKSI
Sequence of Aurora kinase A (Homo sapiens) (O14965 whole entry): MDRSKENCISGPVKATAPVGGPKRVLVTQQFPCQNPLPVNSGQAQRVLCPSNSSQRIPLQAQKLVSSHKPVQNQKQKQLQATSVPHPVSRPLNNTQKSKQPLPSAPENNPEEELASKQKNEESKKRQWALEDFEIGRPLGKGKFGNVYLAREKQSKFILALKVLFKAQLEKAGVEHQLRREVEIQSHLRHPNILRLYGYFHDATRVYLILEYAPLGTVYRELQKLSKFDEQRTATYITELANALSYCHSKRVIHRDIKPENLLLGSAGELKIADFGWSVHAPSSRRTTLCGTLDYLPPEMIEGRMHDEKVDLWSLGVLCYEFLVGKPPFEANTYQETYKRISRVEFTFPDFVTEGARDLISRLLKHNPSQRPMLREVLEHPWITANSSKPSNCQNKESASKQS
T1 sequence (Q00535 whole entry): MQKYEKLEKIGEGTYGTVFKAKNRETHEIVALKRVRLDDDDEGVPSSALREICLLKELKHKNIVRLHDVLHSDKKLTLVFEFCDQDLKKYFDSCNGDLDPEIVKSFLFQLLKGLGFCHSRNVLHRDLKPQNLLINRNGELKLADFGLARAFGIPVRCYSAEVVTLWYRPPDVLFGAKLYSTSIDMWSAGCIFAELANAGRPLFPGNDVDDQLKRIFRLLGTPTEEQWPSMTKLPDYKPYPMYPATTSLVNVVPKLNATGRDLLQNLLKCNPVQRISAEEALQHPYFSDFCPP
T1 sequence (Q15078 99-307 partner limits assumed): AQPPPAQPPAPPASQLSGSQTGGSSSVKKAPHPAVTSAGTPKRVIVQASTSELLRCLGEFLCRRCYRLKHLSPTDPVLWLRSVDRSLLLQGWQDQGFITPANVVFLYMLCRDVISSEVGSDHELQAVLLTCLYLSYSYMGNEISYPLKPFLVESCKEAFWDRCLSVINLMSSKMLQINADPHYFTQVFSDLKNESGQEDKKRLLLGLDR
Sequence of Proto-oncogene tyrosine-protein kinase ROS (Homo sapiens) (P08922 whole entry): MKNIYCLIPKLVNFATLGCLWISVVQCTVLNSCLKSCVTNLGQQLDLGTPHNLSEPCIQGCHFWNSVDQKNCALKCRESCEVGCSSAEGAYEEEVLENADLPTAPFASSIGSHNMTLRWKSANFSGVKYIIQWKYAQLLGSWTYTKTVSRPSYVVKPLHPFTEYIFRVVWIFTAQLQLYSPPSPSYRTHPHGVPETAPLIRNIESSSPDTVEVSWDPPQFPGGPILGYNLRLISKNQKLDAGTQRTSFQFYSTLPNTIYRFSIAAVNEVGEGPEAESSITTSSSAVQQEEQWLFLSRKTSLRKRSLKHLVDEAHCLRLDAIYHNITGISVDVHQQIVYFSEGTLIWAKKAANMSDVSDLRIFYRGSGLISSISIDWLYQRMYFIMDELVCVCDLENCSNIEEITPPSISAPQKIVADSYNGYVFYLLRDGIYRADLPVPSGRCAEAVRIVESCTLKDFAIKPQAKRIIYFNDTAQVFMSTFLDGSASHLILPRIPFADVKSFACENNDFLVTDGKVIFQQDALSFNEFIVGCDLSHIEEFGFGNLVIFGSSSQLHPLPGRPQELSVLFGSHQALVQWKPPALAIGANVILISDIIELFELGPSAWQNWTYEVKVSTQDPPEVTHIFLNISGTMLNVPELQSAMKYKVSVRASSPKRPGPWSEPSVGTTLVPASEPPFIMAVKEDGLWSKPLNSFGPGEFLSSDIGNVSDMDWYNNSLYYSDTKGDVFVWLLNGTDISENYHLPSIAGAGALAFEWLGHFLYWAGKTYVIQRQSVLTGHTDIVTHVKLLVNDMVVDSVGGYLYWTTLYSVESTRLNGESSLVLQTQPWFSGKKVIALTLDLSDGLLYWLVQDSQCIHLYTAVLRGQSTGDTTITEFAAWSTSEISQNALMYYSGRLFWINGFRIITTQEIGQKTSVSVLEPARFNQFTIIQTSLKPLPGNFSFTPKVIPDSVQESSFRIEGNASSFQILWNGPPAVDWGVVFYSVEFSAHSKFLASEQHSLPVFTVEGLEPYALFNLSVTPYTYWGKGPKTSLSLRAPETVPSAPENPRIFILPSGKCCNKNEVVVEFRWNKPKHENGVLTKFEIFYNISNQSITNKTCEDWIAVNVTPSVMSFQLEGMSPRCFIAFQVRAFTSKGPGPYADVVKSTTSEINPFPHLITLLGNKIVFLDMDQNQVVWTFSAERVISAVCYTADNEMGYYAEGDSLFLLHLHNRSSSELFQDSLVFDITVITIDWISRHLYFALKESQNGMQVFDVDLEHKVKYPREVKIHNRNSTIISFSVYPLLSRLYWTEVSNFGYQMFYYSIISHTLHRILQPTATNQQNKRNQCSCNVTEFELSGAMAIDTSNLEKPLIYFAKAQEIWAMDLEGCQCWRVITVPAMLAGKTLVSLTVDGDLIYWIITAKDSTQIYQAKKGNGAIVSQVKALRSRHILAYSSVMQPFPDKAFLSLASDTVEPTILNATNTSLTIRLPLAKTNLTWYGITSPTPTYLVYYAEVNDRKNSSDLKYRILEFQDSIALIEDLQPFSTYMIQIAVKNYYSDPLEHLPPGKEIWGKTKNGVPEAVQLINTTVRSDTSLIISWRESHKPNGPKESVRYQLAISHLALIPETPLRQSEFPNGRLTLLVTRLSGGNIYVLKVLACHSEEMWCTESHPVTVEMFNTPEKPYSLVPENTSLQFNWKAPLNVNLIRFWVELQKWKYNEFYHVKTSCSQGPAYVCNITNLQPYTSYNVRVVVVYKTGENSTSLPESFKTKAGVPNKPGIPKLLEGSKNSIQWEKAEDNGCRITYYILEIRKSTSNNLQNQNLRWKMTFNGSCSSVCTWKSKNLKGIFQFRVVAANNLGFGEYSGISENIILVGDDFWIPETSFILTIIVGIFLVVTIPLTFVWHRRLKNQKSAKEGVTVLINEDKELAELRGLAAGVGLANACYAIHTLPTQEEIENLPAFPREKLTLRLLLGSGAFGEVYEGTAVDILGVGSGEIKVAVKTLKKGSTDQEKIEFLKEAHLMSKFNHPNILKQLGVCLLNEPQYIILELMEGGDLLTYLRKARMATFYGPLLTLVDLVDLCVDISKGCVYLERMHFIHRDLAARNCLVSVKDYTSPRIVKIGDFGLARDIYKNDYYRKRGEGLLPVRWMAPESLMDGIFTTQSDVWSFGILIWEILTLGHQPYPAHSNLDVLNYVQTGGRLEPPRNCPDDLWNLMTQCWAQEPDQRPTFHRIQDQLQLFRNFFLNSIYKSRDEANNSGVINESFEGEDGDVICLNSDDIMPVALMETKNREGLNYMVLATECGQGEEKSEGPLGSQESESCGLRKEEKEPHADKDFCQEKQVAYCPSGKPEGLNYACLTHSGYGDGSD
Sequence of Ephrin type-A receptor 2 (Homo sapiens) (P29317 whole entry): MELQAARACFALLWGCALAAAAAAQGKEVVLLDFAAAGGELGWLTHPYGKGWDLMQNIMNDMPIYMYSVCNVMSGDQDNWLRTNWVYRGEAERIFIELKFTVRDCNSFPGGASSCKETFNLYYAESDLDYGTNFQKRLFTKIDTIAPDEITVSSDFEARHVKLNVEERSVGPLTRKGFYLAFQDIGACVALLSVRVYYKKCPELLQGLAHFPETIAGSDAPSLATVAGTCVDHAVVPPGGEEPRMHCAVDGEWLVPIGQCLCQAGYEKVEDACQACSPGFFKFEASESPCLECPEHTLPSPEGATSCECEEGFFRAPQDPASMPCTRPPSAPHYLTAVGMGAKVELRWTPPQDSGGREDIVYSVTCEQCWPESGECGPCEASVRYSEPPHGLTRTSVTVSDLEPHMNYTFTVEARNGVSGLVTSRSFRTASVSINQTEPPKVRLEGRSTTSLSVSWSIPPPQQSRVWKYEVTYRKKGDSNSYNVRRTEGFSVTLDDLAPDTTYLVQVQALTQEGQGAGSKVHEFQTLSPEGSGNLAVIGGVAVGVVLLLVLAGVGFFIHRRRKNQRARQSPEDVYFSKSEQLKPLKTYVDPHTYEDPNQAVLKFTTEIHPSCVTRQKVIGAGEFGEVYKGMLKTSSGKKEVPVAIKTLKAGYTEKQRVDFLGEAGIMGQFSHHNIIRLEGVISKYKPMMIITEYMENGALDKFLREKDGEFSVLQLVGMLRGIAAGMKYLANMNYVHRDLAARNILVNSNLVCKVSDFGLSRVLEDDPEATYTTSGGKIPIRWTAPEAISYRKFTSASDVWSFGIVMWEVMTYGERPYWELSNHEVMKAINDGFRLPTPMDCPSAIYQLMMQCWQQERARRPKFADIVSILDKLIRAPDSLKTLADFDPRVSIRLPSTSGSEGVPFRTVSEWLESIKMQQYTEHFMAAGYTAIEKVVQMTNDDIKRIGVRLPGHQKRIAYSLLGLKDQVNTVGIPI
Sequence of Serine/threonine-protein kinase pim-1 (Homo sapiens) (P11309 whole entry, looked up): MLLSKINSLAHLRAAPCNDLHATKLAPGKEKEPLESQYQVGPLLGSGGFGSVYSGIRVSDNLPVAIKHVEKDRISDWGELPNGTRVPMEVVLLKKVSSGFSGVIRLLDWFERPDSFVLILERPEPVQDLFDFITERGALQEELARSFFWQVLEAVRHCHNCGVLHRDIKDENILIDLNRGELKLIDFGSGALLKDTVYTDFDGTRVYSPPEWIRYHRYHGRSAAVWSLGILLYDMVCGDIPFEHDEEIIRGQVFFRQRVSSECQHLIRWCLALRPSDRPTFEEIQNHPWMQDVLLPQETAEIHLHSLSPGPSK

inhibition [2]: 2%
inhibition [3]: 4%
inhibition [4]: -6%
inhibition [5]: 42%
inhibition [7]: 9%
remaining at 48 h, 5.3 µM [9]: 98.7%
inhibition [10]: 1%
inhibition [11]: Dose-Dependent Effect
inhibition [14]: 24%
inhibition [15]: 5%
inhibition [16]: 1%
inhibition [17]: -4%
inhibition [20]: -6%
inhibition [21]: 16%
inhibition [22]: 8%
inhibition (Homo sapiens): 3%
inhibition [24]: -2%
inhibition [25]: -1%
inhibition [26]: Dose-Dependent Effect
inhibition [27]: 47%
remaining at 24 h, 5.38 µM [28]: 98.8%
inhibition [30]: 5%
inhibition [31]: Active
SMILES: CN1CCN(C(=O)C(C)(C)c2ccc(C(=O)Nc3cn4cc(-c5ccncc5)ccc4n3)cc2)CC1 [T3-CLK]
Activity (HCT-116 [1]): 34.5%
Activity (HCT-116 [6]): 0.86%
Activity (HCT-116 [8]): 38.7%
Activity (HCT-116 [12]): 20.9%
Activity (HCT-116 [13]): 47%
Activity (HCT-116 [18]): 19%
Activity (HCT-116 [19]): 46.7%
Activity (HCT-116 [23]): 28.4%
Activity (HCT-116 [29]): 3.11%

— ChEMBL document CHEMBL5696444 (Nat Commun, 2017)
